Data taken from publication PMC12783166 (Clinical Pharmacokinetics, 2025).

Assay: Individual predicted steady-state exposures
Format: in vivo, human
Settings: for AUC / Cmax: human, plasma, oral
How it was run: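 Steady-state AUC24, Ctrough, Cmax and Cavg were derived from each individual's Bayesian post hoc estimates from the final three-compartment population PK model, with sequential zero-/first-order lagged absorption. Values are summarised per […] as mean (SD) and median (5th–95th percentile).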

Cavg, Mean (SD) (ADVANCE EM, 10 mg QD): 21.9 (14) ng/mL | Cavg, Median (5th to 95th percentile) (ADVANCE EM, 10 mg QD): 19.3 (5.35–163) ng/mL | Ctrough, Mean (SD) (ADVANCE EM, 10 mg QD): 3.24 (3.1) ng/mL | Ctrough, Median (5th to 95th percentile) (ADVANCE EM, 10 mg QD): 2.62 (0.576–35.2) ng/mL | Time above ½EC90 (4.2 ng/mL or 7 nM), Mean (SD) (ADVANCE EM, 10 mg QD): 18.1 (3.8) hr | Time above ½EC90 (4.2 ng/mL or 7 nM), Median (5th to 95th percentile) (ADVANCE EM, 10 mg QD): 18.0 (8.00–24.0) hr | Cavg, Mean (SD) (ADVANCE EM, 30 mg QD): 76.1 (54) ng/mL | Cavg, Median (5th to 95th percentile) (ADVANCE EM, 30 mg QD): 65.1 (19.0–466) ng/mL | Ctrough, Mean (SD) (ADVANCE EM, 30 mg QD): 12.0 (16) ng/mL | Ctrough, Median (5th to 95th percentile) (ADVANCE EM, 30 mg QD): 8.85 (2.02–202) ng/mL | Time above ½EC90 (4.2 ng/mL or 7 nM), Mean (SD) (ADVANCE EM, 30 mg QD): 23.7 (1.2) hr | Time above ½EC90 (4.2 ng/mL or 7 nM), Median (5th to 95th percentile) (ADVANCE EM, 30 mg QD): 24.0 (16.0–24.0) hr | Cavg, Mean (SD) (ADVANCE EM, 60 mg QD): 156 (94) ng/mL | Cavg, Median (5th to 95th percentile) (ADVANCE EM, 60 mg QD): 134 (33.9–874) ng/mL | Ctrough, Mean (SD) (ADVANCE EM, 60 mg QD): 23.8 (30) ng/mL | Ctrough, Median (5th to 95th percentile) (ADVANCE EM, 60 mg QD): 18.4 (3.63–373) ng/mL | Time above ½EC90 (4.2 ng/mL or 7 nM), Mean (SD) (ADVANCE EM, 60 mg QD): 24.0 (0.22) hr | Time above ½EC90 (4.2 ng/mL or 7 nM), Median (5th to 95th percentile) (ADVANCE EM, 60 mg QD): 24.0 (21.5–24.0) hr | Cavg, Mean (SD) (CGP-MD-01 EM, 10 mg QD): 19.2 (6.7) ng/mL | Cavg, Median (5th to 95th percentile) (CGP-MD-01 EM, 10 mg QD): 19.3 (7.01–52.2) ng/mL | Ctrough, Mean (SD) (CGP-MD-01 EM, 10 mg QD): 2.80 (1.4) ng/mL | Ctrough, Median (5th to 95th percentile) (CGP-MD-01 EM, 10 mg QD): 2.58 (0.738–9.95) ng/mL | Time above ½EC90 (4.2 ng/mL or 7 nM), Mean (SD) (CGP-MD-01 EM, 10 mg QD): 17.8 (3.5) hr | Time above ½EC90 (4.2 ng/mL or 7 nM), Median (5th to 95th percentile) (CGP-MD-01 EM, 10 mg QD): 18.0 (9.00–24.0) hr | Cavg, Mean (SD) (CGP-MD-01 EM, 30 mg BID): 162 (85) ng/mL | Cavg, Median (5th to 95th percentile) (CGP-MD-01 EM, 30 mg BID): 132 (50.6–476) ng/mL | Ctrough, Mean (SD) (CGP-MD-01 EM, 30 mg BID): 60.7 (44) ng/mL | Ctrough, Median (5th to 95th percentile) (CGP-MD-01 EM, 30 mg BID): 44.5 (13.3–277) ng/mL | Time above ½EC90 (4.2 ng/mL or 7 nM), Mean (SD) (CGP-MD-01 EM, 30 mg BID): 12.0 (0.0) hr | Time above ½EC90 (4.2 ng/mL or 7 nM), Median (5th to 95th percentile) (CGP-MD-01 EM, 30 mg BID): 12.0 (12.0–12.0) hr | Cavg, Mean (SD) (CGP-MD-01 EM, 30 mg QD): 71.3 (36) ng/mL | Cavg, Median (5th to 95th percentile) (CGP-MD-01 EM, 30 mg QD): 66.2 (30.6–310) ng/mL | Ctrough, Mean (SD) (CGP-MD-01 EM, 30 mg QD): 11.2 (16) ng/mL | Ctrough, Median (5th to 95th percentile) (CGP-MD-01 EM, 30 mg QD): 8.97 (3.68–203) ng/mL | Time above ½EC90 (4.2 ng/mL or 7 nM), Mean (SD) (CGP-MD-01 EM, 30 mg QD): 24.0 (0.19) hr | Time above ½EC90 (4.2 ng/mL or 7 nM), Median (5th to 95th percentile) (CGP-MD-01 EM, 30 mg QD): 24.0 (21.5–24.0) hr | Cavg, Mean (SD) (CGP-MD-01 EM, 60 mg BID): 331 (200) ng/mL | Ctrough, Mean (SD) (CGP-MD-01 EM, 60 mg BID): 133 (140) ng/mL | Ctrough, Median (5th to 95th percentile) (CGP-MD-01 EM, 60 mg BID): 101 (26.1–972) ng/mL | Time above ½EC90 (4.2 ng/mL or 7 nM), Mean (SD) (CGP-MD-01 EM, 60 mg BID): 12.0 (0.0) hr | Time above ½EC90 (4.2 ng/mL or 7 nM), Median (5th to 95th percentile) (CGP-MD-01 EM, 60 mg BID): 12.0 (12.0–12.0) hr | Cavg, Mean (SD) (CGP-MD-01 EM, 60 mg QD): 152 (93) ng/mL | Cavg, Median (5th to 95th percentile) (CGP-MD-01 EM, 60 mg QD): 144 (39.5–992) ng/mL | Ctrough, Mean (SD) (CGP-MD-01 EM, 60 mg QD): 23.6 (30) ng/mL | Ctrough, Median (5th to 95th percentile) (CGP-MD-01 EM, 60 mg QD): 19.5 (5.07–335) ng/mL | Time above ½EC90 (4.2 ng/mL or 7 nM), Mean (SD) (CGP-MD-01 EM, 60 mg QD): 24.0 (0.0) hr | Time above ½EC90 (4.2 ng/mL or 7 nM), Median (5th to 95th percentile) (CGP-MD-01 EM, 60 mg QD): 24.0 (24.0–24.0) hr | Cavg, Mean (SD) (ELEVATE EM, 60 mg QD): 147 (75) ng/mL | Cavg, Median (5th to 95th percentile) (ELEVATE EM, 60 mg QD): 138 (12.5–474) ng/mL | Ctrough, Mean (SD) (ELEVATE EM, 60 mg QD): 15.4 (13) ng/mL | Ctrough, Median (5th to 95th percentile) (ELEVATE EM, 60 mg QD): 13.4 (2.70–98.1) ng/mL | Time above ½EC90 (4.2 ng/mL or 7 nM), Mean (SD) (ELEVATE EM, 60 mg QD): 23.9 (0.79) hr | Time above ½EC90 (4.2 ng/mL or 7 nM), Median (5th to 95th percentile) (ELEVATE EM, 60 mg QD): 24.0 (17.5–24.0) hr | Cavg, Mean (SD) (PROGRESS CM, 30 mg BID): 157 (87) ng/mL | Cavg, Median (5th to 95th percentile) (PROGRESS CM, 30 mg BID): 135 (33.1–571) ng/mL | Ctrough, Mean (SD) (PROGRESS CM, 30 mg BID): 56.1 (43) ng/mL | Ctrough, Median (5th to 95th percentile) (PROGRESS CM, 30 mg BID): 42.4 (8.87–269) ng/mL | Time above ½EC90 (4.2 ng/mL or 7 nM), Mean (SD) (PROGRESS CM, 30 mg BID): 24.0 (0.0) hr | Time above ½EC90 (4.2 ng/mL or 7 nM), Median (5th to 95th percentile) (PROGRESS CM, 30 mg BID): 24.0 (24.0–24.0) hr | Cavg, Mean (SD) (PROGRESS CM, 60 mg QD): 139 (85) ng/mL | Cavg, Median (5th to 95th percentile) (PROGRESS CM, 60 mg QD): 120 (21.9–908) ng/mL | Ctrough, Mean (SD) (PROGRESS CM, 60 mg QD): 18.8 (24) ng/mL | Ctrough, Median (5th to 95th percentile) (PROGRESS CM, 60 mg QD): 14.4 (2.23–287) ng/mL | Time above ½EC90 (4.2 ng/mL or 7 nM), Mean (SD) (PROGRESS CM, 60 mg QD): 23.9 (0.88) hr | Time above ½EC90 (4.2 ng/mL or 7 nM), Median (5th to 95th percentile) (PROGRESS CM, 60 mg QD): 24.0 (15.5–24.0) hr | AUC (10 mg, AUC24, Mean (SD), ADVANCE EM, 10 mg QD): 525 ng·h/mL | AUC (10 mg, AUC24, Mean (SD), CGP-MD-01 EM, 10 mg QD): 461 ng·h/mL | AUC (10 mg, AUC24, Median (5th to 95th percentile), ADVANCE EM, 10 mg QD): 464 ng·h/mL | AUC (10 mg, AUC24, Median (5th to 95th percentile), CGP-MD-01 EM, 10 mg QD): 464 ng·h/mL | Cmax (10 mg, Mean (SD), ADVANCE EM, 10 mg QD): 81.7 ng/mL | Cmax (10 mg, Mean (SD), CGP-MD-01 EM, 10 mg QD): 74.5 ng/mL | Cmax (10 mg, Median (5th to 95th percentile), ADVANCE EM, 10 mg QD): 73.3 ng/mL | Cmax (10 mg, Median (5th to 95th percentile), CGP-MD-01 EM, 10 mg QD): 73.9 ng/mL | AUC (30 mg, AUC24, Mean (SD), ADVANCE EM, 30 mg QD): 1830 ng·h/mL | AUC (30 mg, AUC24, Mean (SD), CGP-MD-01 EM, 30 mg BID): 3900 ng·h/mL | AUC (30 mg, AUC24, Mean (SD), CGP-MD-01 EM, 30 mg QD): 1710 ng·h/mL | AUC (30 mg, AUC24, Median (5th to 95th percentile), ADVANCE EM, 30 mg QD): 1560 ng·h/mL | AUC (30 mg, AUC24, Median (5th to 95th percentile), CGP-MD-01 EM, 30 mg BID): 3180 ng·h/mL | AUC (30 mg, AUC24, Median (5th to 95th percentile), CGP-MD-01 EM, 30 mg QD): 1590 ng·h/mL | AUC (30 mg, AUC24, Median (5th to 95th percentile), PROGRESS CM, 30 mg BID): 3230 ng·h/mL | Cmax (30 mg, Mean (SD), ADVANCE EM, 30 mg QD): 271 ng/mL | Cmax (30 mg, Mean (SD), CGP-MD-01 EM, 30 mg BID): 327 ng/mL | Cmax (30 mg, Mean (SD), CGP-MD-01 EM, 30 mg QD): 260 ng/mL | Cmax (30 mg, Median (5th to 95th percentile), ADVANCE EM, 30 mg QD): 244 ng/mL | Cmax (30 mg, Median (5th to 95th percentile), CGP-MD-01 EM, 30 mg BID): 284 ng/mL | Cmax (30 mg, Median (5th to 95th percentile), CGP-MD-01 EM, 30 mg QD): 247 ng/mL | Cmax (30 mg, Median (5th to 95th percentile), PROGRESS CM, 30 mg BID): 296 ng/mL | AUC (60 mg, AUC24, Mean (SD), ADVANCE EM, 60 mg QD): 3740 ng·h/mL | AUC (60 mg, AUC24, Mean (SD), CGP-MD-01 EM, 60 mg BID): 7940 ng·h/mL | AUC (60 mg, AUC24, Mean (SD), CGP-MD-01 EM, 60 mg QD): 3640 ng·h/mL | AUC (60 mg, AUC24, Mean (SD), ELEVATE EM, 60 mg QD): 3530 ng·h/mL | AUC (60 mg, AUC24, Median (5th to 95th percentile), ADVANCE EM, 60 mg QD): 3220 ng·h/mL | AUC (60 mg, AUC24, Median (5th to 95th percentile), CGP-MD-01 EM, 60 mg BID): 6900 ng·h/mL | AUC (60 mg, AUC24, Median (5th to 95th percentile), CGP-MD-01 EM, 60 mg QD): 3450 ng·h/mL | AUC (60 mg, AUC24, Median (5th to 95th percentile), ELEVATE EM, 60 mg QD): 3310 ng·h/mL | AUC (60 mg, AUC24, Median (5th to 95th percentile), PROGRESS CM, 60 mg QD): 2900 ng·h/mL | Cmax (60 mg, Mean (SD), ADVANCE EM, 60 mg QD): 561 ng/mL | Cmax (60 mg, Mean (SD), CGP-MD-01 EM, 60 mg BID): 634 ng/mL | Cmax (60 mg, Mean (SD), CGP-MD-01 EM, 60 mg QD): 545 ng/mL | Cmax (60 mg, Median (5th to 95th percentile), ADVANCE EM, 60 mg QD): 504 ng/mL | Cmax (60 mg, Median (5th to 95th percentile), PROGRESS CM, 60 mg QD): 504 ng/mL
SMILES: C[C@@H]1[C@H](c2c(F)ccc(F)c2F)C[C@H](NC(=O)c2cnc3c(c2)C[C@@]2(C3)C(=O)Nc3ncccc32)C(=O)N1CC(F)(F)F [atogepant, Atogepant]
